Measurements collected from several papers.
Lines come from different studies, so protocols differ.
Target: Serine/threonine-protein kinase MARK2 (MARK2, Homo sapiens, UniProt Q7KZI7)

For C[C@@H]1CN(c2cc(-c3nn(C)c4ccc(OC5(C)CC5)cc34)ncn2)C[C@H](C)O1, the remaining binding was 89% (cell-free assay, competition with immobilised ligand; 1 µM).
With N#CCCc1ccc2c(c1)-c1[nH]c3ccc([N+](=O)[O-])cc3c1CC(=O)N2 the remaining signal was 65.5% (cell-free assay; 0.5 µM).
For c1cc(CN2CCOCC2)cc(Nc2ncc(C3CC3)c(NCCc3c[nH]cn3)n2)c1, the remaining activity was 14% (enzyme activity, inhibitor, radiometric; 1 µM).
The remaining binding of CS(=O)(=O)N1CCCC(NC(=O)[C@H](CCC2CCCCC2)NC(=O)c2ccc(CNC(=O)c3cnc4ccccn34)cc2)C1 (some centres unmarked) is reported as 100% (cell-free assay, competition with immobilised ligand; 0.1 µM).
With NS(=O)(=O)c1ccc(CNc2nc(Nc3cccc(NC(=O)N4CCCC4)c3)ncc2C2CC2)cc1 the remaining activity was 93% (enzyme activity, inhibitor, radiometric; 1 µM).
With c1ccc(CNc2nc(N3CCOc4ccccc43)nc3c2CCCC3)cc1 the inhibition was -11.2% (target engagement in cells, inhibitor, chemoproteomics; 20 mM).
The remaining binding of CC(=O)Nc1c(C(C)=O)c(=O)n(C)c2nc(-c3ccc(Cl)cc3Cl)c(-c3ccc(Cl)cc3)cc12 is reported as 100% (cell-free assay, competition with immobilised ligand; 1 µM).
For Cc1ccc(C(=O)NCc2ccsc2)cc1C#Cc1cn(C(C)C)c2ncnc(N)c12, the activity vs control was 99% (enzyme activity, inhibitor; 1 µM).
With NS(=O)(=O)c1ccc(CNc2nc(Nc3cccc(CN4CCOCC4)c3)ncc2Br)cc1 the remaining activity was 65% (enzyme activity, inhibitor, radiometric; 1 µM).
Oc1cccc(-c2nc(N3CCOCC3)c3oc4ncccc4c3n2)c1 has a remaining signal of 92.9% (cell-free assay; 0.5 µM).
COc1cc2ncnc(Nc3ccc(Oc4ccccc4)c(C)c3C)c2cc1OC has an inhibition of 6% (enzyme activity, inhibitor; 1 µM).
CN(C)C(=O)Cn1cc(-c2nc(C3(c4ccc(-c5cnc(N)nc5)cc4)CC3)no2)cn1 gave a remaining binding of 92% (cell-free assay, competition with immobilised ligand; 1 µM).
Cc1ccc(NC(=O)c2ccc(C)c(C(F)(F)F)c2)cc1C#Cc1nn(C2CCC(O)CC2)c2ncnc(N)c12 (centres unmarked) has a remaining signal of 98% (cell-free assay; 10 µM).
For COc1cc(/C=C/C(=O)CC(=O)/C=C/c2ccc(O)c(OC)c2)ccc1O, the activity vs control was 78% (enzyme activity, inhibitor; 1 µM).
With Cc1cc(-n2nc(Cc3cc(F)cc(C(F)(F)F)c3)nc2C)ccc1C(N)=O the remaining binding was 89% (cell-free assay, competition with immobilised ligand; 1 µM).
The inhibition of COc1cccc2c(NCc3ccccc3)nc(-n3c(N)nc4ccccc43)nc12 is reported as -7.2% (target engagement in cells, inhibitor, chemoproteomics; 20 mM).
The remaining signal of O=C1Nc2ccc(Cl)cc2C1=Cc1cc(Cl)c(O)c(Cl)c1 is reported as 79.7% (cell-free assay; 0.5 µM).
For CS(=O)(=O)c1cc(C2(NC(=O)c3cncc4c3cnn4-c3ccc(F)cc3)CC2)ccn1, the remaining binding was 100% (cell-free assay, competition with immobilised ligand; 1 µM).
With CNc1cccc2cc(C(=O)Nc3ccc(C(=O)O)cc3)c(=O)[nH]c12 the inhibition was -5.3% (enzyme activity, inhibitor; 10 µM).
With CCCCN(CCCC)C(=O)CN1C[C@@H](c2cc(OC)c3c(c2)OCO3)[C@H](C(=O)O)[C@H]1CC(C)(C)CCC the remaining binding was 100% (cell-free assay, competition with immobilised ligand; 1 µM).
CNc1cc(Oc2cc(C(=O)Nc3cc(N4CCN(C)CC4)cc(C(F)(F)F)c3)ccc2C)ncn1 gave an inhibition of -25.4% (target engagement in cells, inhibitor, chemoproteomics; Huh-7; 1 µM).
With Cc1c(C(=O)O)cc(-c2ccc(C3CCNCC3)cc2)c2ccc(-c3ccc(C(F)(F)F)cc3)cc12 the remaining binding was 100% (binding, competition with immobilised ligand; 1 µM).
The remaining activity of Cc1nn(CC(F)(F)F)cc1Nc1ncc(C2CC2)c(NCc2ccc(S(N)(=O)=O)cc2)n1 is reported as 100% (enzyme activity, inhibitor, radiometric; 1 µM).
With FC(F)(F)Oc1cccc(-c2cnc3ccc(-c4ccncc4)nn23)c1 the activity vs control was 99% (enzyme activity, inhibitor, radiometric; 5 µM).
For Cc1nn(CC(F)(F)F)cc1Nc1nccc(NCCc2cnc[nH]2)n1, the remaining activity was 104% (enzyme activity, inhibitor, radiometric; 1 µM).
With Cc1ccc(Nc2nccc(N(C)c3ccc4c(C)n(C)nc4c3)n2)cc1S(N)(=O)=O the inhibition was 16% (enzyme activity, inhibitor; 10 µM).
For Cc1nn(CC(F)(F)F)cc1Nc1ncc(Br)c(NCCc2cnc[nH]2)n1, the remaining activity was 55% (enzyme activity, inhibitor, radiometric; 1 µM).
With CNC(=O)c1cc(Oc2ccc(NC(=O)Nc3ccc(Cl)c(C(F)(F)F)c3)cc2)ccn1 the inhibition was 28% (enzyme activity, inhibitor; 0.3 µM).
The remaining activity of O=C(NCCCNc1nc(Nc2cccc(NC(=O)N3CCCC3)c2)ncc1Br)C1CCC1 is reported as 2% (enzyme activity, inhibitor, radiometric; 1 µM).
For COc1cc(Nc2cnc(C#N)c(O[C@H](C)CN(C)C)n2)ncc1-c1cnn(C)c1, the remaining activity was 57% (enzyme activity, inhibitor, radiometric; 10 µM).
The remaining activity of O=C(NCCCNc1nc(Nc2cccc(NC(=O)N3CCCC3)c2)ncc1C1CC1)C1CCC1 is reported as 6% (enzyme activity, inhibitor, radiometric; 1 µM).
For CN(C)C1CCN(CC#Cc2nn(C3CCCC3)c3nc(NCc4ccccc4)ncc23)C1 (centres unmarked), the inhibition was 16% (enzyme activity, inhibitor, FRET; 10 µM).
